# Compound activity deposited in PubChem BioAssay by The Scripps Research Institute Molecular Screening Center.
# S1P1 ag pot: activates or potentiates agonism at human S1P1 receptor. S1P1 CRE-bla cells, forskolin, beta-lactamase FRET, potentiator mode; S1P1 agonist co-added at EC20, 2 nM; 100% = saturating reference agonist, 0% = basal. P21453. 56,000 tested, 0.57% active. AID 449. activation, % at 9.5 µM;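 active = activation above a cutoff set at the mean activation of all tested compounds plus 3 SD, cut at about 54% in these data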;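 note: forskolin at 4 µM as EC80 and the EC20 agonist is SEW2871; 100% = SEW2871 at its EC100 plus forskolin at EC80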
# 5HT1a ag: agonists of human 5-HT1a serotonin receptor. P08908. CHO 5-HT1a Ga15 NFAT-bla reporter, FRET ratio; 0% basal, 100% maximal reference agonist. activation, % at 10 µM. 65,000 tested, 0.56% active. AID 567;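 active = activation above the screen-wide mean activation plus 3 SD, cut at about 19% in these data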;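 note: 0% = DMSO wells and 100% = 5-CT at EC100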
# Target sequence (P08908 whole entry, looked up): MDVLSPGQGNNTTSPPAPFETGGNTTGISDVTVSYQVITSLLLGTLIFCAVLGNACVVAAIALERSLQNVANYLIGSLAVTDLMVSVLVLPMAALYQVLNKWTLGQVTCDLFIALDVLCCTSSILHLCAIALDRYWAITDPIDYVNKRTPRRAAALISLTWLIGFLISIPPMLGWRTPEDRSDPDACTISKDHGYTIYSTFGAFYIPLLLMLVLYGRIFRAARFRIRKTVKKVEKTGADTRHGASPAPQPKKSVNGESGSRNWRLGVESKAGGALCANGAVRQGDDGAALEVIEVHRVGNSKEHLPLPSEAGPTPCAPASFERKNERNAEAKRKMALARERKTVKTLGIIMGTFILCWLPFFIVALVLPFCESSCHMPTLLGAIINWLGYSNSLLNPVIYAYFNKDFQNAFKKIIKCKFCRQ
# S1P3 agonist: agonists of human S1P3 receptor; Q99500; S1P3 NFAT-BLA reporter cells, agonism, FRET ratio; relative to 1 µM S1P, basal subtracted; activation, % at 4.5 µM; 60,000 tested, 0.1% active; AID 373;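 active = activation above the screen-wide mean plus 3 SD, cut at about 4.5% in these data, passing the limit was not always enough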
#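 Assay system: CHO cells stably expressing human S1P3, Gα16 and NFAT-β-lactamase reporter. Timing: overnight plating, 4 h compound 37 °C, 2 h substrate RT. Signal: β-lactamase FRET emission ratio 460/535 nm. Measure: percent activation versus median 1 µM S1P response, basal-subtracted, per plate. Repeats: primary screen single test, confirmation screen in triplicate.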
# 5HT1E antag: 5-HT1E (human) receptor antagonism; CHO 5-HT1E Ga15 NFAT-bla reporter, FRET, antagonist; inhibition, % at 6 µM; 65,000 tested, 0.99% active;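 active = inhibition above a set limit, the mean inhibition across every tested compound plus 3 SD, cut at about 29% in these data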;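 note: signal is the 460 over 535 nm emission ratio of beta-lactamase substrate; 0% = agonist plus DMSO wells and 100% = wells without agonist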
# 5HT1a antag: antagonists of human 5-HT1a serotonin receptor | CHO 5-HT1a Ga15 NFAT-bla reporter, antagonist mode | inhibition, % at 10 µM | 62,000 tested, 0.68% active;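 active = inhibition above the mean of all tested compounds plus 3 SD, cut at about 43% in these data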;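 note: receptor stimulated by 5-CT agonist at 100 nM near EC80; beta-lactamase reporter measured by ratiometric fluorescence of a cleavable substrate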
# HTR1E agonist: 5-HT1E (human) receptor agonism; 65,000 tested, 0.69% active; P28566; activation, % at 6 µM; CHO 5-HT1E Ga15 NFAT-bla reporter, FRET; 0% DMSO wells, 100% control agonist wells; AID 574;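 active = activation above a set limit, the screen-wide mean activation plus 3 SD, cut at about 8.5% in these data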;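 note: 100% = positive control agonist at 1 µM giving full maximal response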
# * hit, by the source's call; x = no result shown. Sampled rows, rich in hits. Any-hit rate of the full collection: about 3%.
SMILES,S1P1 ag pot,5HT1a ag,S1P3 agonist,5HT1E antag,5HT1a antag,HTR1E agonist
CSc1ncccc1C(=O)OCc1ccccc1F,25,73*,0,-3,-8,2
Cc1ccc(-c2noc(CCC(=O)NCCN3CCN(Cc4ccccc4)CC3)n2)cc1,-11,-3,0,2,13,0
COc1cc(-c2nc(-c3cccc(C)c3)no2)cc(OC)c1OC,-18,-3,-1,-32,-1,0
Cc1cc(NC(=O)CSc2nc(-c3cccs3)cc(C(F)(F)F)n2)no1,4,-2,0,59*,21,0
O=C1CCCc2sc3c(c2N1)CCCCC3,-16,1,0,2,-1,11*
S=C(Nc1ccccn1)c1ccccn1,-22,3,-1,33*,4,-1
C=CCn1c(=O)c2ccccc2n2c(SCC(=O)c3ccccc3)nnc12,-9,-1,0,2,-11,1
CC(=O)c1ccc(NS(=O)(=O)Cc2ccccc2)cc1,-16,0,0,-4,4,0
CCOc1ccc(S(=O)(=O)NC(C)(C)C)cc1-c1nc2c(C(C)(C)C)nn(C)c2c(=O)[nH]1,-47,8,-3,0,x,0
COc1ccccc1-c1n[nH]c(=S)n1-c1ccccc1,-14,-1,-1,-6,5,-1
Cc1cc(C)n(-c2nc(NCCCO)c3c4c(sc3n2)CCCC4)n1,-84,10,41*,11,-18,1
COc1cc(C#CC#CCN2CCCCC2)ccc1O,87,-3,-1,11,31,-1
COC(=O)c1ccccc1NC(=O)C1CC(=O)N(C2CCCCC2)C1 (centres undefined),x,-2,-1,2,-6,1
CCCCP(=O)(CCCC)c1ccccc1C(=O)O,-8,252*,0,4,7,-1
CCCn1c(NC(=O)c2cccc(S(=O)(=O)N3CCCC3)c2)nc2ccccc21,74*,-2,-1,20,50*,1
CC(CN1CCCCC1)OC(=O)c1cc2ccccc2o1 (centres undefined),-31,46*,0,0,-10,2
CCOc1ccc(-n2nc(C(=O)N3CCOCC3)c3ccccc3c2=O)cc1,-26,-5,0,-4,7,0
COc1ccc(OCC(O)Cn2c(Nc3cccc(C)c3)nc3c2c(=O)n(C)c(=O)n3C)cc1 (centres undefined),13,1,-4,-1,x,0
CCOC(=O)c1[nH]c2ccccc2c1NC(=O)CC,2,0,-2,11,13,0
CCNC(=O)CN(C1CCCCC1)S(=O)(=O)c1ccc(F)cc1,x,0,x,-6,7,-1
CC1CCN(S(=O)(=O)c2ccc(S(=O)(=O)NCC3COCCO3)cc2)CC1 (centres undefined),-3,-2,0,5,-18,26*
COC(=O)c1cc2sccc2n1CC(=O)N1CCCc2ccccc21,2,-3,-1,1,17,0
Cc1cc(-c2nnc3n2CCCCC3)c(C)n1-c1ccccc1,8,1,0,27,12,-1
Oc1c(CN2CCCCC2)cc(Br)c2cccnc12,15,11,-2,41*,47*,1
Cc1nnc(SCCn2c(N(C)Cc3ccccc3)nc3c2c(=O)n(C)c(=O)n3C)s1,-3,-1,0,-8,-2,1
SMILES,S1P1 ag pot,5HT1a ag,S1P3 agonist,5HT1E antag,5HT1a antag,HTR1E agonist
Cc1nnc(SCCN2CCOCC2)n1C,x,1,x,-8,-5,0
C=CCN(C(=O)Cn1c(C(=O)OC)cc2oc(C)cc21)c1ccccc1,-13,1,-1,-1,11,-1
Cc1cccc(OCCCCc2c(C)n[nH]c2C)c1C,112*,-3,-2,8,12,-1
CCN(CC)c1ccc2c(c1)OC(N)=C(C#N)C2c1cccnc1 (centres undefined),-42,-3,-2,77*,32,-1
COC(=O)C1=CNC=C(C(=O)OC)C1c1ccc(C(=O)OC)cc1,-35,2,0,5,6,2
O=C1CN(C(=O)c2ccco2)C(c2ccccc2)c2cc(Cl)ccc2N1 (centres undefined),-6,2,0,5,5,0
N#C/C(=C(/O)COC(=O)Cc1c[nH]c2ccccc12)c1nc2ccccc2[nH]1,16,32*,0,-1,12,5
O=C(c1cccs1)N(Cc1ccco1)Cc1cc2ccccc2[nH]c1=O,-37,51*,0,-8,-1,1
CCOC(=O)C1CCCN(S(=O)(=O)c2cccc3cccnc23)C1 (centres undefined),8,-2,-1,-12,-9,1
COc1ccc(Cl)cc1NC(=O)c1cccnc1,-7,-7,-2,5,5,-1
CCC(=O)N1CCN(c2nc(C)nc3sc(C)c(C)c23)CC1,-2,-1,-1,4,4,0
Nc1cccc2cnccc12,20,-2,-2,33*,30,0
Cc1cc(=O)oc2cc3c(cc12)OCCO3,2,-1,0,-3,3,0
O=C(NCc1cccs1)C1CCN(S(=O)(=O)c2cccc3cccnc23)CC1,-14,2,-1,21,22,-2
CCOC(=O)c1c(C)nc(-c2ccccc2)nc1NC(=O)CC,10,-1,0,-7,17,68*
Cc1ccc(S(=O)(=O)N2CC3(C)CN(S(=O)(=O)c4ccc(C)cc4)CC(C)(C2)C3O)cc1 (centres undefined),-7,3,1,0,-14,9.9*
COc1ccc2c(c1)c(=O)oc1c(C)c3occ(C)c3cc12,x,-1,1,-6,4,0
N=c1c(C(=O)NCc2ccco2)cc2c(=O)n3ccccc3nc2n1Cc1ccc(Cl)cc1,-142,27*,4.8*,-16,13,5
O=c1c2cc(N3CCOCC3)ccc2[nH]c(=S)n1CCCN1CCCC1,x,-1,x,-8,4,9.6*
CCNc1c2c3c(cccc3n(C)c1=O)C(=O)c1ccccc1-2,35,3,-1,21,11,32*
CCOc1ccc(-c2[nH]ncc2-c2ccc(OC)c(OC)c2)c(O)c1,-26,0,-1,27,18,0
O=C(O)c1cccnc1SCC(=O)N1CCCCCC1,-18,-2,0,4,-5,-1
CC1(C)CC(=O)c2cc(OCC(=O)NCCCN3CCN(c4ccccc4F)CC3)ccc2O1,-14,5,-1,5,28,9.6*
CN1Cc2cc(C(=O)c3cc(Cl)cc(CSc4ncccn4)c3O)cnc2NC1=O,-62,-3,-1,80*,60*,-1
